Assay results pooled from the literature.
Lines come from different studies, so protocols differ.
Target: Procathepsin L (CTSL, Homo sapiens, UniProt P07711)
Read-out: enzyme activity
Mode: inhibitor

`CC(C)C[C@H](NC(=O)[C@H]1O[C@@H]1C(=O)O)C(=O)NCCCCN=C(N)N` gave an IC50 of 33 nM.
For `CC[C@H](NC(=O)OCc1ccccc1)C(=O)N[C@H](C(=O)N[C@@H](CC(C)C)C(=O)N(C)N(C#N)CCC(N)=O)C(C)(C)C`, the Ki was 22.2 nM.
`CC(C)(C)OC(=O)Nc1cccn([C@@H](CC2CC2)C(=O)N[C@@H](C[C@@H]2CCNC2=O)C(=O)C(=O)NCc2ccccc2)c1=O` gave an IC50 of 291 nM.
`CC[C@H]1NC(=O)[C@@H]2CSC(=N2)[C@@H](Cc2ccccc2)N(C)C(=O)[C@@H]2CCCN2C(=O)[C@H](C(C)C)N(C)C(=O)[C@H](Cc2ccccc2)OC(=O)[C@H](C)[C@@H](C)NC(=O)[C@@H]([C@@H](C)O)NC(=O)[C@@H](CC(C)C)N(C)C(=O)[C@@H]2CSC1=N2` gave an IC50 of 14000 nM.
The IC50 of `COc1cccc2[nH]c(C(=O)N[C@@H](CC(C)C)C(=O)N[C@@H](C[C@@H]3CCNC3=O)C(=O)CO)cc12` is reported as 146 nM.
For `O=C(Cn1nnc2ccccc21)Nc1ccccc1N1CCc2sccc2C1`, the IC50 was 9960 nM (FRET).
`COc1cc(Nc2ncc(F)c(Nc3ccc4c(n3)NC(=O)C(C)(C)O4)n2)cc(OC)c1OC` gave an IC50 of 6310 nM.
For `COC(=O)c1c(C)[nH]c(C(=O)COn2nnc3ccc(S(=O)(=O)N(C)C)cc32)c1C`, the IC50 was greater than 100000 nM (FRET).
The Ki of `CN(C(=O)[C@H](Cc1ccccc1)NC(=O)[C@@H](NC(=O)OCc1ccccc1)C(C)(C)C)N(C#N)CCC(N)=O` is reported as 52.9 nM.
